What all share (format): functional, cell-based
The subject of assay [1] is A549. As to the kind of experiment: Cytotoxicity against human A549 cells after 72 hrs by alamar blue assay. The conditions noted are these: A549, 72 h. The procedure, abridged:
(§1)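 Cells seeded at 800–1000 per well (20–25 cells/µL) and left overnight to attach. Compounds were diluted serially from 10 mM DMSO stocks and tested at 8 final concentrations, 50 to 0.39 µM, in triplicate for 72 h. Vehicle control was 0.5% DMSO. Alamar blue was added to 10% final and fluorescence read after 4 h (ex 530, em 560 nm). Viability was expressed as percent of vehicle, and IC50 taken as 50% kill versus control.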
(Alamar Blue is a resazurin reagent that responds to reducing activity.)

The test system of assay [2] is NCI-H157. Put plainly: Cytotoxicity against human NCI-H157 cells after 72 hrs by alamar blue assay. The conditions noted are these: NCI-H157, 72 h. The procedure, abridged: as §1
The subject of assay [3] is NCI-H460. Put plainly: Cytotoxicity against human H460 cells after 72 hrs by alamar blue assay. The conditions noted are these: NCI-H460, 72 h. The procedure, abridged: as §1
Assay [4] relates to NCI-H1792. As to the kind of experiment: Cytotoxicity against human NCI-H1792 cells after 72 hrs by alamar blue assay. The settings on record: NCI-H1792, 72 h. The procedure, abridged: as §1
Assay [5] is described as follows: Cytotoxicity against human H266 cells after 72 hrs by alamar blue assay. The conditions noted are these: H266, 72 h. The procedure, abridged: as §1
The test system of assay [6] is HOP-62. Put plainly: Cytotoxicity against human HOP62 cells after 72 hrs by alamar blue assay. The conditions noted are these: HOP-62, 72 h. The procedure, abridged:
as §1

Assay [7] deals with NCI-H1299. As to the kind of experiment: Cytotoxicity against human NCI-H1299 cells after 72 hrs by alamar blue assay. The conditions noted are these: NCI-H1299, 72 h. The procedure, abridged: as §1
Assay [8] in a line: Cytotoxicity against human 292G cells after 72 hrs by alamar blue assay. The procedure, abridged: as §1
Assay [9] relates to Calu-1. Put plainly: Cytotoxicity against human Calu1 cells after 72 hrs by alamar blue assay. The settings on record: Calu-1, 72 h. The procedure, abridged: as §1
The test system of assay [10] is LOX IMVI. Put plainly: Cytotoxicity against human LOXIMVI cells after 72 hrs by alamar blue assay. The procedure, abridged:
as §1

Assay [11] relates to M14. Put plainly: Cytotoxicity against human M14 cells after 72 hrs by alamar blue assay. The conditions noted are these: M14, 72 h. The procedure, abridged: as §1
In assay [12] the test system is HeLa. As to the kind of experiment: Cytotoxicity against human HeLa cells after 72 hrs by alamar blue assay. The procedure, abridged:
as §1

The nature of assay [13]: Cytotoxicity against human M4E cells after 72 hrs by alamar blue assay. The procedure, abridged: as §1
The nature of assay [14]: Cytotoxicity against human SKBR cells after 72 hrs by alamar blue assay. The procedure, abridged: as §1

Where only a bound is given, the exact number is not on record here.

We go through nine compounds from ChEMBL document CHEMBL2086326, “Biological activity evaluation and structure-activity relationships analysis of ferulic acid and caffeic acid derivatives for anticancer” (Bioorg Med Chem Lett, 2012).

Consider `COc1cc(/C=C/C(=O)OCCOCCOc2no[n+]([O-])c2S(=O)(=O)c2ccccc2)ccc1O`, for which the IC50 stood at 0.41 µM in [1]; 0.44 µM in assay [2]; 0.43 µM in assay [3]; 1.07 µM in assay [4]; 0.42 µM in [5]; 0.48 µM in assay [6]. The IC50 in [7] is 0.49 µM; in [8] it was 2.88 µM; in [9], 0.45 µM; in assay [10], 0.42 µM; in [11] it was 0.41 µM; in assay [12], 0.43 µM. Moreover, the values for the IC50 in assay [13] and in assay [14] were 1.12 µM and 0.41 µM, respectively.
Consider `COc1cc(/C=C/C(=O)OCCCCO[N+](=O)[O-])ccc1OCCCCO[N+](=O)[O-]`, for which the IC50 in assay [1], in assay [2], in assay [3], in [4], in assay [5] and in [6] was > 50 µM each time. Further, the IC50 in assay [7] was > 50 µM; in [8] it was > 50 µM; in [9], > 50 µM; in assay [10], > 50 µM; in [11] it was > 50 µM; in assay [12], 0.74 µM. Besides, the IC50 in assay [13] and in assay [14] was > 50 µM in each case.
For `O=C(/C=C/c1ccc(OCCCCO[N+](=O)[O-])c(O)c1)OCCCCO[N+](=O)[O-]`, the IC50 in [1] is 0.41 µM; in [2], > 50 µM; in assay [3], > 50 µM; in assay [4] it was > 50 µM; in assay [5], > 50 µM; in assay [6] it was > 50 µM. Besides, the IC50 is > 50 µM in [7]; > 50 µM in [8]; > 50 µM in assay [9]; > 50 µM in [10]; > 50 µM in assay [11]; 3.93 µM in [12]. Also, the IC50 is > 50 µM in assay [13] and 3.23 µM in [14].
Turning to `COc1cc(/C=C/C(=O)OCCCO[N+](=O)[O-])ccc1O`, the IC50 in [1] was 13.2 µM; in assay [2], 20.5 µM; in [3], 29 µM; in assay [4] it was 28.5 µM; in [5], 44 µM; in [6] it was 19.4 µM. Also, the IC50 in [7] was 28.3 µM; in [8], 39.4 µM; in assay [9], > 50 µM; in [10] it was 29.5 µM; in assay [11], 42.6 µM; in assay [12], 6.7 µM. Further, the figures for the half-inhibitory concentration (IC50) in [13] and in assay [14] were 18.4 µM and 17.2 µM, respectively.
For `COc1cc(/C=C/C(=O)Oc2ccc(OCc3c(-c4ccccc4)no[n+]3[O-])cc2)ccc1O`, the IC50 is 3.39 µM in [1]; 43.1 µM in [2]; 15.8 µM in assay [3]; 8.15 µM in [4]; > 50 µM in assay [5]; 30.4 µM in assay [6]. The IC50 in assay [7] is 28.5 µM; in [8], 31 µM; in [9] it was 28.8 µM; in assay [10], > 50 µM; in assay [11] it was > 50 µM; in assay [12] it was 12.1 µM. Also, the IC50 in assay [13] was > 50 µM; in [14], 11 µM.
Regarding `COc1cc(/C=C/C(=O)OCCCCCO[N+](=O)[O-])ccc1OCCCCCO[N+](=O)[O-]`, the IC50 in assay [1], in [2], in assay [3], in [4], in [5] and in assay [6] was > 50 µM in each case. In addition, the IC50 in assay [7], in assay [8], in [9], in assay [10], in assay [11] and in assay [12] was > 50 µM throughout. Further, the IC50 in [13] and in assay [14] was > 50 µM each time.
Turning to `O=C(/C=C/c1ccc(O)c(O)c1)OCc1c(-c2ccccc2)no[n+]1[O-]`, the IC50 was 2.71 µM in assay [1]; > 50 µM in [2]; 2.54 µM in assay [3]; 3.78 µM in assay [4]; 14.2 µM in assay [5]; 6.12 µM in assay [6]. The IC50 in assay [7] was > 50 µM; in assay [8] it was 9.17 µM; in assay [9], 7.68 µM; in assay [10] it was 13.3 µM; in assay [11], 12.5 µM; in assay [12], 1.23 µM. Besides, the IC50 in assay [13] stood at 12.9 µM; in [14], 0.7 µM.
For the compound `COc1cc(/C=C/C(=O)OC(C)C)ccc1O`, the IC50 in [1], in [2], in assay [3], in assay [4], in assay [5] and in assay [6] was > 50 µM each time. For the same compound, the IC50 in assay [7] is > 50 µM; in [8], > 50 µM; in assay [9] it was > 50 µM; in assay [10] it was > 50 µM; in assay [11] it was > 50 µM; in assay [12], 31.1 µM. Moreover, the IC50 in assay [13] and in [14] was > 50 µM each time.
As for `CCCOC(=O)/C=C/c1ccc(O)c(O)c1`, the IC50 in [1] came to 4.39 µM; in assay [2] it was 7.16 µM; in assay [3] it was 7.01 µM; in assay [4] it was 22.1 µM; in assay [5] it was 34.4 µM; in [6], 7.81 µM. For the same compound, the IC50 in assay [7] was found to be 5.85 µM; in assay [8] it was 7.58 µM; in assay [9] it was 17.7 µM; in assay [10] it was 7.5 µM; in assay [11], 13.5 µM; in [12] it was 1.51 µM. For the same compound, the figures for the IC50 in assay [13] and in assay [14] were 12.4 µM and 3.87 µM, respectively.

A word on the IC50: it is the concentration needed to halve the response being measured. Low readings indicate greater potency, high ones weaker potency.
